# Source: PubChem
# Compounds with a hit are over-represented: about 3% of the library has one in this group of screens.
# CHRM4 agonist = human M4 muscarinic receptor agonists, primary screen, CHO-K1 cells, Fluo-8 calcium fluorescence; Muscarinic acetylcholine receptor M4 (Homo sapiens), P08173; CHO-K1 hM4/Gqi5; vehicle 0%, full acetylcholine response 100%; activation, % at 3 µM; actives 0.14% (n = 360,000); AID 624127, 2012;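 active means activation above the run mean over all test wells plus 3 SD, cut at about 32% in these data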;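 further: peak over basal fluorescence ratio per well then scaled between controls; 0% = DMSO wells and 100% = acetylcholine at EC100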
# Target sequence (P08173 whole entry, looked up): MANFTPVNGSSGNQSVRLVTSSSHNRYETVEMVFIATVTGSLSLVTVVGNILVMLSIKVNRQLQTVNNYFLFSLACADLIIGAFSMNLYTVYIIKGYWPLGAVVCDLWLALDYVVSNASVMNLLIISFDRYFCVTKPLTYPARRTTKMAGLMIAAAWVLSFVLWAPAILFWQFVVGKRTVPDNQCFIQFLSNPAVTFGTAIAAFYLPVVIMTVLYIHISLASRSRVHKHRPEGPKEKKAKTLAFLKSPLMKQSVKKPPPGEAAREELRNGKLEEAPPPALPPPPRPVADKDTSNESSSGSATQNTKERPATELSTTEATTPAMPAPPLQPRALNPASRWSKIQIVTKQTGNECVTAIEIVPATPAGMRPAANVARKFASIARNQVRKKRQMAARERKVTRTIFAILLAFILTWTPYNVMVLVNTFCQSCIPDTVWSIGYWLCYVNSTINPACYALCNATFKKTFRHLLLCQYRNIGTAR
# TAAR1 antagonist = human TAAR1 antagonists, primary screen, Fluo-8 calcium fluorescence, CHO RD-HGA16 cells; Trace amine-associated receptor 1 (Homo sapiens), Q96RJ0; antagonist; inhibition, % at 3 µM; actives 1.5% (n = 360,000);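 active means inhibition above a per-plate cutoff, the mean inhibition of test compounds on that plate plus 3 SD, cut at about 49% in these data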;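 further: 0% = DMSO plus EC80 beta-PEA response and 100% = DMSO alone without agonist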
#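 System: CHO RD-HGA16 cells bearing hTAAR1. Reagent: EC80 β-phenethylamine stimulus. Schedule: seeding 17-24 h prior, 75-min 37 °C, 30-min RT dye loading. Signal: Fluo-8 intracellular calcium dye fluorescence, real-time kinetic reads. Read-out: % inhibition from peak post-agonist over basal fluorescence ratio. Benchmarks: vehicle wells and EC80 agonist wells. Replicates: n of 1.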
# M4 antag = human M4 muscarinic receptor antagonists, primary screen, CHO cells, Fluo-8 calcium fluorescence; CHO-hM4 cells, ACh EC80; inhibition, % at 3 µM; actives 0.73% (n = 360,000); AID 624125, 2012;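 active means inhibition above its plate's cutoff, the mean inhibition of sample wells plus 3 SD, cut at about 27% in these data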;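 further: 0% = acetylcholine EC80 with DMSO and 100% = DMSO without agonist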
# TAAR1 ag = human TAAR1 agonists, primary screen, Fluo-8 calcium fluorescence, CHO RD-HGA16 cells; Trace amine-associated receptor 1 (Homo sapiens), Q96RJ0; AID 624467, 2012; actives 0.99% (n = 360,000); vehicle wells 0%, saturating PEA agonist 100%; activation, % at 3 µM;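 active means activation above the mean activation of all test compounds in the run plus 3 SD, cut at about 38% in these data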
#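 test system = CHO RD-HGA16 cells carrying human TAAR1 plus Gα16 | schedule = 17-24 h seeding, 75 min 37 °C dye, 30 min RT | compound dosing = 3 µM single concentration | control set = DMSO and PEA EC100 | replicates = n 1 | signal = Fluo-8 fluorescence, 5 s baseline then 140 s kinetic read | measure = percent activation vs PEA EC100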
# CHRM4 PAM = human M4 muscarinic receptor positive allosteric modulators, primary screen, CHO-K1 cells, Fluo-8 calcium fluorescence; AID 624126, 2012; CHO-K1 hM4/Gqi5, ACh EC20; 0% = ACh EC20, 100% = maximal ACh; actives 0.4% (n = 360,000); Muscarinic acetylcholine receptor M4 (Homo sapiens), P08173; activation, % at 3 µM;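 active means activation above its plate's cutoff, the mean activation of sample wells plus 3 SD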
# TAAR1 ag confirm = human TAAR1 agonists, retest of hits, confirmation, Fluo-8 calcium fluorescence, CHO RD-HGA16 cells. scaled: DMSO 0%, maximal phenethylamine 100%. activation, % at 3 µM. shares compounds with TAAR1 ag. AID 651783, 2012. actives 82% (n = 2,400);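 active means activation above a cutoff set at the run's mean compound activation plus 3 SD, cut at about 39% in these data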
# Ga16 nonsel ag = nonselective calcium mobilization agonists, CHO-Ga16 cells, counter-screen for hTAAR1 agonist project, cell-based, fluorescence, CHO-Ga16 parental line; activation, % at 3 µM; shares compounds with TAAR1 ag; Fluo-8 calcium fluorescence; normalized to maximal ATP response, DMSO zero; AID 651787, 2012; actives 50% (n = 2,400);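 active means activation above the run cutoff, the mean activation over all tested wells plus 3 SD, cut at about 12% in these data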;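 further: 0% = DMSO wells and 100% = maximal ATP response on the peak over basal ratio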
# TAAR1 desens = TAAR1 desensitization by agonist hits, confirmation, counter-screen for TAAR1 agonist project, cell-based, fluorescence, tachyphylaxis | actives 46% (n = 2,400) | inhibition, % at 3 µM | AID 651951, 2012 | shares compounds with TAAR1 ag | CHO RD-HGA16 hTAAR1, Fluo-8 calcium, beta-PEA response inhibition;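 active means inhibition above the run cutoff, the mean inhibition of all test compounds plus 3 SD, cut at about 49% in these data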;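 further: beta-PEA stimulus applied at its EC80; loss of beta-PEA calcium signal after compound pretreatment read as receptor desensitization; 0% = DMSO with beta-PEA at EC80 and 100% = DMSO alone without agonist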
# Ga16 nonsel ant = inhibition of ATP-evoked calcium response in CHO-Ga16 cells, counter-screen for TAAR1 agonist project, cell-based, fluorescence. shares compounds with TAAR1 ag. CHO-Ga16 ATP-induced calcium, Fluo-8 fluorescence. inhibition, % at 3 µM. actives 39% (n = 2,400). AID 651952, 2012;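 active means inhibition above the plate's mean compound inhibition plus 3 SD, computed per plate, cut at about 22% in these data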;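 further: 0% = EC80 ATP with DMSO and 100% = DMSO wells without ATP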
# * = called active by the depositor; nt = no result given.
SMILES,CHRM4 agonist,TAAR1 antagonist,M4 antag,TAAR1 ag,CHRM4 PAM,TAAR1 ag confirm,Ga16 nonsel ag,TAAR1 desens,Ga16 nonsel ant
Cc1cc(C)cc(Nc2cc(=O)n(C3CCCCC3)c(=O)[nH]2)c1,3.0,22.0,-1.8,10.3,-4.7,nt,nt,nt,nt
O=C(Nc1ccc(F)cc1)N1CCc2ccccc2C1,3.7,-7.6,-12.3,46.3*,-0.6,40.8*,1.6,0.4,5.5
O=C(COc1ccccc1)NNC(=O)c1cc2ccccc2oc1=O,1.4,0.9,-3.7,45.3*,11.8,71.8*,3.4,43.4,6.1
COc1ccc2c(c1)[C@@]1(OCCC=C[C@H]1C)C(=O)N2Cc1ccc(F)cc1,nt,-11.0,nt,1.2,nt,nt,nt,nt,nt
Cc1c(Cl)cccc1NC(=S)N1CCc2ccccc2C1,0.0,42.8,-4.0,74.4*,2.0,68.5*,0.1,29.6,6.9
CN(C)c1ccc(C(=O)OCC(=O)Nc2ccc(N3CCOCC3)cc2)cc1,1.1,-6.5,-1.6,51.4*,-4.2,2.4,9.8,7.7,1.1
O=c1cc(N2CCc3ccccc3C2)[nH]c(=O)n1-c1ccccc1Cl,1.7,26.7,-13.2,78.7*,9.4,61.9*,3.6,2.3,12.3
Cc1ccc(C)c(-c2cc(C(=O)NN3CCOCC3)c3ccccc3n2)c1,2.8,-24.5,-12.7,1.4,-1.8,nt,nt,nt,nt
CCOC(=O)C1(Cc2cccc(Cl)c2)CCCN(C(=O)CCSC)C1 (stereo unspecified),-0.1,6.8,6.7,3.0,-4.0,nt,nt,nt,nt
O=[N+]([O-])c1ccc2nonc2c1Nc1ccccc1,-1.5,24.0,-3.5,78.2*,1.5,4.8,1.1,-6.4,0.7
CN(CCc1ccccc1)C(=O)c1ccc(NC(=O)Cc2cccc(NC(=O)C3CCN(S(=O)(=O)c4cccc([N+](=O)[O-])c4)CC3)c2)cc1,1.3,11.9,-16.7,43.2*,8.2,66.0*,1.6,19.8,7.9
CCC(Sc1nc2ccccc2[nH]1)C(=O)Nc1cc(C)on1 (stereo unspecified),1.1,10.9,7.1,8.3,6.0,nt,nt,nt,nt
CCn1c(C)nc2cc(C(=O)NNC(=O)Nc3ccc(Cl)cc3)ccc21,0.5,19.5,-7.5,45.2*,1.7,67.9*,2.8,56.9*,13.6
O=C(O)C1CCCCC1C(=O)NCCc1ccccc1 (stereo unspecified),-0.3,85.8*,2.6,97.5*,0.0,106.2*,1.3,91.7*,10.2
COc1ccc(OCC(=O)NNC(=O)c2cc3ccccc3o2)cc1,2.2,2.6,16.8,3.4,2.6,nt,nt,nt,nt
COc1ccccc1CCNC(=O)C(=O)NCC1OCCN1S(=O)(=O)c1ccccc1 (stereo unspecified),4.4,5.2,-4.7,47.4*,9.8,69.3*,0.8,34.2,4.6
O=C(/C=C/c1ccco1)N1CCCC(c2ccccc2)C1 (stereo unspecified),0.3,18.1,-11.1,48.7*,8.3,33.4,-0.6,30.8,7.3
O=C(Nc1ccc(Cl)c(C(F)(F)F)c1)NC1CC2CCCC(C1)N2C1CC1 (stereo unspecified),9.0,24.9,2.1,68.4*,-4.0,70.5*,24.8*,41.5,25.4*
O=C(CN(Cc1ccccc1)C(=O)c1csnn1)NCCc1ccccc1,1.6,24.7,2.7,75.2*,5.0,67.6*,5.8,34.5,11.6
CC(C)OC(=O)/C(=C/c1ccc2c(c1)c1ccccc1n2C)NC(=O)c1ccccc1,7.5,33.0,8.6,6.6,-3.7,nt,nt,nt,nt
CC(=O)Nc1ccc(-c2csc(NC(=O)Cc3ccccc3F)n2)cc1,6.0,26.6,1.1,5.5,-1.3,nt,nt,nt,nt
CCOc1ccc(CC(=N)C2=C(O)CC(C)(C)CC2=O)cc1OCC,1.7,-3.0,-1.6,-0.8,7.8,nt,nt,nt,nt
CCCCC(=O)NC(=S)NNC(=O)CCc1ccccc1,0.2,19.2,0.6,64.3*,2.9,82.3*,61.8*,40.1,34.5*
Fc1cc(F)c(C2SCCN2C(=S)Nc2cccc(C(F)(F)F)c2)c(F)c1 (stereo unspecified),26.5,2.8,12.9,66.3*,-14.8,51.8*,31.0*,56.1*,38.4*
O=C(CC1CCCC1)N[C@H](C(=O)N1CCC[C@H]1C(=O)NC1CCCC1)C1CCCCC1,nt,-28.6,nt,-0.7,nt,nt,nt,nt,nt
CC(=O)c1cccc(OCC(=O)N(CCC2=CCCCC2)c2c(N)n(Cc3ccccc3)c(=O)[nH]c2=O)c1,0.3,0.2,0.5,9.4,-2.0,nt,nt,nt,nt
O=C(Nc1ccc(S(=O)(=O)Nc2ncccn2)cc1)c1ccccc1NS(=O)(=O)c1ccc(F)cc1,0.0,-4.4,3.5,1.7,0.9,nt,nt,nt,nt
COc1ccccc1CCn1cnc(-c2ccc(Cl)cc2)c1CC(C)C,nt,65.8*,nt,52.8*,nt,84.4*,3.2,54.8*,19.3
CC(C)c1[nH]nc2c1C(c1ccc(Br)cc1)NC2=O (stereo unspecified),nt,-19.2,nt,2.3,nt,nt,nt,nt,nt
